Laboratory results: ChEMBL document CHEMBL2177066, “Opioid activity profiles of oversimplified peptides lacking in the protonable N-terminus” (J Med Chem, 2012)
Where a SMILES comes first, the peptide text is derived from it. [ ]: non-standard residue; d: D form.

Tests used:
[1] = molecular target: Delta-type opioid receptor (Homo sapiens, UniProt P41143); assay: Displacement of [3H]diprenorphine from human DOR expressed in HEK293 cells after 90 mins by liquid scintillation counting; format: cell-based
Sequence of Delta-type opioid receptor (P41143 whole entry): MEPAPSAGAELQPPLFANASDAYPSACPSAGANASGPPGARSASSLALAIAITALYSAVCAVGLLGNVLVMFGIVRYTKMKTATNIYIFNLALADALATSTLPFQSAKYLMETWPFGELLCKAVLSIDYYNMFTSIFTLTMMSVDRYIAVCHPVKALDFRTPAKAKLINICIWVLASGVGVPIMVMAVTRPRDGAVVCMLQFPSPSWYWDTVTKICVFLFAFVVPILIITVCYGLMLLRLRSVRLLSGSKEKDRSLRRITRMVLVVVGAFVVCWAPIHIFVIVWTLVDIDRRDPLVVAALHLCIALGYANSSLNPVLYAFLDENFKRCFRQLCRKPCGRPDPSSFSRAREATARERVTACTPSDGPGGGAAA

[2] = molecular target: T1, Mu-type opioid receptor (Homo sapiens, UniProt P35372); assay: biochemical
T1 sequence (P35372 whole entry): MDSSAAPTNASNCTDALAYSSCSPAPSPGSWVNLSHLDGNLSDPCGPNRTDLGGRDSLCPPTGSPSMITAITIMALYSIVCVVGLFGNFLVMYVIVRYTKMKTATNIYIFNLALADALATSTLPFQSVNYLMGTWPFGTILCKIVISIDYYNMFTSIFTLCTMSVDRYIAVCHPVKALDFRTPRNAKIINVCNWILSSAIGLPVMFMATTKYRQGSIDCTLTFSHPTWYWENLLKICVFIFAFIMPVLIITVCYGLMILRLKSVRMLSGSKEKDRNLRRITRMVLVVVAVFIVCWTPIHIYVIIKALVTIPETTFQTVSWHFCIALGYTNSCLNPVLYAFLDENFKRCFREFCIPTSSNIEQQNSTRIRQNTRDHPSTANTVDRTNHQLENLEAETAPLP

[3] = molecular target: Kappa-type opioid receptor (Homo sapiens, UniProt P41145); assay: Displacement of [3H]U69,593 from human KOR expressed in HEK293 cells after 90 mins by liquid scintillation counting; format: cell-based
Sequence of Kappa-type opioid receptor (P41145 whole entry): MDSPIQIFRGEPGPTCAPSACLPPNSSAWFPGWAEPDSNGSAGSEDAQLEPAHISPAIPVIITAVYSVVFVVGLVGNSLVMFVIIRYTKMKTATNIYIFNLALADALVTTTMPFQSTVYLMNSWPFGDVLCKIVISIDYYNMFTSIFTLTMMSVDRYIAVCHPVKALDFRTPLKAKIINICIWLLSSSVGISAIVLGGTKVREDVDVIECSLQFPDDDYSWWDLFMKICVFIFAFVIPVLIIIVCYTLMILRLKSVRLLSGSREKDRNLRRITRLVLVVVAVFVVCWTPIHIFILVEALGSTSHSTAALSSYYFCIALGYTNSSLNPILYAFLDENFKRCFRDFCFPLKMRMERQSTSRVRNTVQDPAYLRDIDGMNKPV
Outline: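 Membranes from HEK-293 cells expressing human KOR incubated 90 min at 25 °C in 100 mM Tris-HCl with 0.3% BSA, with [3H]U69,593 at 2 nM. Nonspecific binding defined with 10 μM U50,488. Filtered on polyethylenimine-presoaked GF/C filters, washed with ice-cold 50 mM Tris-HCl pH 7.4, then scintillation counted. Run in triplicate, ≥3 experiments. Ki from IC50 by Cheng–Prusoff.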

[4] = molecular target: T1, Mu-type opioid receptor; format: functional, cell-based, HEK293
[5] = molecular target: T1, Mu-type opioid receptor; assay: Partial agonist activity at human MOR expressed in HEK293 cells assessed as inhibition of forskolin-induced cAMP accumulation after 15 mins by cAMP EIA; format: functional, cell-based
Outline: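 Whole HEK-293 cells stably expressing MOR, grown in MEM/10% FBS and plated at 85–95% confluence. Cells washed, placed in serum-free medium with 0.5 mM IBMX, and given 10 μM forskolin ± compound (0.01 nM–100 μM) for 15 min at 37 °C. Lysed in 0.1 N HCl; cAMP in supernatant measured by EIA. Triplicates averaged for IC50 and Emax (% vehicle), 5–6 independent experiments.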

Row | Compound | Ki [1] | Ki [2] | Ki [3] | IC50 [5] | IC50 [4]
1 | CC(=O)N[C@H](CCCNC(=N)N)C(=O)N[C@@H](Cc1ccccc1)C(N)=O | > 100 µM | > 100 µM | > 100 µM |  | 
2 | CC(=O)N[C@H](CCCNC(=N)N)C(=O)N[C@@H](Cc1ccccc1)C(=O)NCC(N)=O | > 100 µM | > 100 µM | > 100 µM |  | 
3 | NC(=O)[C@H]1CC(=O)NCCC(=O)N[C@H](Cc2c[nH]c3ccccc23)C(=O)N[C@@H](Cc2ccccc2)C(=O)N1 | > 100 µM | 0.0059 µM | > 100 µM |  | 0.037 µM
4 | CC(=O)N[C@H](Cc1c[nH]c2ccccc12)C(=O)N[C@@H](Cc1ccccc1)C(=O)NCC(N)=O (Ac-[dW]-Phe-Gly-NH2) | > 100 µM | 0.0056 µM | > 100 µM | 0.2 µM | 

Second part, led by results:

Row | Ki [1] | Ki [2] | Ki [3] | IC50 [5] | Compound | IC50 [4]
5 | > 100 µM | > 100 µM | > 100 µM |  | CC(=O)N[C@H](Cc1cnc[nH]1)C(=O)N[C@@H](Cc1ccccc1)C(N)=O | 
6 | > 100 µM | > 100 µM | > 100 µM |  | CC(=O)N[C@H](Cc1cnc[nH]1)C(=O)N[C@@H](Cc1ccccc1)C(=O)NCC(N)=O | 
7 | > 100 µM | > 100 µM | > 100 µM |  | CC(=O)N[C@H](CCCCN)C(=O)N[C@@H](Cc1ccccc1)C(N)=O | 
8 | > 100 µM | > 100 µM | > 100 µM |  | CC(=O)N[C@H](CCCCN)C(=O)N[C@@H](Cc1ccccc1)C(=O)NCC(N)=O | 
9 | 0.0121 µM | 74 µM | 33 µM |  | CC(=O)N[C@@H](Cc1c[nH]c2ccccc12)C(=O)N[C@@H](Cc1ccccc1)C(=O)NCC(N)=O (Ac-Trp-Phe-Gly-NH2) | 
10 | 0.024 µM | 0.0155 µM | > 100 µM |  | CC(=O)N[C@H](Cc1c[nH]c2ccccc12)C(=O)N[C@@H](Cc1ccccc1)C(N)=O (Ac-[dW]-Phe-NH2) | > 100 µM
